From ChEMBL document CHEMBL2021854, “2-Aminopyrimidine based 4-aminoquinoline anti-plasmodial agents. Synthesis, biological activity, structure-activity relationship and mode of action studies” (Eur J Med Chem, 2012)
pEC50, pIC50: −log10 of the molar value.

Columns and labels:
Influenza B virus [1] = assay: Antiviral activity against Influenza B virus infected in MDCK cells assessed as reduction visual scoring of virus-induced cytopathogenicity after 4 days; type: functional, organism-based; settings: 96 h
Outline: (§1)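 MDCK monolayers infected with 100 CCID50 of influenza A (H1N1 or H3N2) or influenza B, with varying compound concentrations. Cytopathicity read when untreated infected controls reached complete CPE.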

Influenza A virus [2] = assay: Antiviral activity against Influenza A virus H3N2 infected in MDCK cells assessed as inhibition of virus-induced cytopathogenicity after 4 days by colorimetric formazan-based MTS assay; type: functional, organism-based; settings: 96 h
[3] = Cytotoxicity against MDCK cells assessed as minimum compound concentration required to causes microscopically detectable alteration of normal cell morphology; type: cell-based, Canis lupus familiaris; settings: dog
Outline: (§2)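 Confluent, non-proliferating cell cultures were exposed to the compounds. The endpoint was the minimum concentration producing a microscopically detectable alteration of normal cell morphology.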

Influenza A virus [4] = assay: Antiviral activity against Influenza A virus H3N2 infected in MDCK cells assessed as reduction visual scoring of virus-induced cytopathogenicity after 4 days; type: functional, organism-based; settings: 96 h; outline: as §1
Influenza A virus [5] = assay: Antiviral activity against Influenza A virus H1N1 infected in MDCK cells assessed as inhibition of virus-induced cytopathogenicity after 4 days by colorimetric formazan-based MTS assay; type: functional, organism-based; settings: 96 h
Influenza A virus [6] = assay: Antiviral activity against Influenza A virus H1N1 infected in MDCK cells assessed as reduction visual scoring of virus-induced cytopathogenicity after 4 days; type: functional, organism-based; settings: 96 h; outline: as §1
Influenza B virus [7] = assay: Antiviral activity against Influenza B virus infected in MDCK cells assessed as inhibition of virus-induced cytopathogenicity after 4 days by colorimetric formazan-based MTS assay; type: functional, organism-based; settings: 96 h
MDCK = assay: Cytotoxicity against MDCK cells assessed as cell viability by colorimetric formazan-based MTS assay; parameters: species or system Canis lupus familiaris; settings: dog, mdck
Outline: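 Cytotoxicity on MDCK cells; 50% cytotoxic concentration from cell viability measured by colorimetric formazan-based MTS assay.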

Punta Toro virus = assay: Antiviral activity against Punta Toro virus infected in african green monkey Vero cells assessed as inhibition of virus-induced cytopathogenicity after 4 days; type: functional, organism-based; settings: 96 h
Outline: (§3)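 Confluent HEL, Vero or HeLa monolayers were inoculated with 100 CCID50 of virus in the presence of varying concentrations of compound. Cytopathicity was scored when it reached completion in untreated, virus-infected control cultures.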

Human respirovirus 3 = assay: Antiviral activity against Parainfluenza-3 virus infected in african green monkey Vero cells assessed as inhibition of virus-induced cytopathogenicity after 4 days; type: functional, organism-based; settings: Human respirovirus 3, Vero, 96 h; outline: as §3
[8] = system: Mammalian orthoreovirus 1; assay: Antiviral activity against Reovirus-1 infected in african green monkey Vero cells assessed as inhibition of virus-induced cytopathogenicity after 4 days; type: functional, organism-based; settings: Mammalian orthoreovirus 1, Vero, 96 h; outline: as §3
[9] = system: Vesicular stomatitis virus; assay: Antiviral activity against Vesicular stomatitis virus infected in HeLa cells assessed as inhibition of virus-induced cytopathogenicity after 4 days; type: functional, organism-based; settings: 96 h
Outline: (§4)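 Confluent HEL or HeLa monolayers infected with 100 CCID50 of virus in the presence of varying compound concentrations.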

[10] = Cytotoxicity against african green monkey Vero cells assessed as minimum compound concentration required to causes microscopically detectable alteration of normal cell morphology; type: cell-based; settings: chlorocebus sabaeus; outline: as §2
Coxsackievirus B4 [11] = assay: Antiviral activity against Coxsackie virus B4 infected in african green monkey Vero cells assessed as inhibition of virus-induced cytopathogenicity after 4 days; type: functional, organism-based; settings: Enterovirus B, 96 h; outline: as §3
Coxsackievirus B4 [12] = assay: Antiviral activity against Coxsackie virus B4 infected in human HeLa cells assessed as inhibition of virus-induced cytopathogenicity after 4 days; type: functional, organism-based; settings: Enterovirus B, 96 h; outline: as §3
[13] = Cytotoxicity against human HeLa cells assessed as minimum compound concentration required to causes microscopically detectable alteration of normal cell morphology; type: cell-based; outline: as §2
Sindbis virus = assay: Antiviral activity against Sindbis virus infected in african green monkey Vero cells assessed as inhibition of virus-induced cytopathogenicity after 4 days; type: functional, organism-based; settings: 96 h; outline: as §3
[14] = system: Respiratory syncytial virus; assay: Antiviral activity against Respiratory syncytial virus infected in human HeLa cells assessed as inhibition of virus-induced cytopathogenicity after 4 days; type: functional, organism-based; settings: 96 h; outline: as §3
Plasmodium falciparum [15] = assay: Resistant factor, ratio of IC50 for chloroquine-resistant Plasmodium falciparum K1 to IC50 for chloroquine-sensitive Plasmodium falciparum 3D7; type: functional
Outline: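 Resistance factor computed as IC50 against K1 divided by IC50 against 3D7, both from the [3H]hypoxanthine incorporation assay.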

Plasmodium falciparum [16] = assay: Antiplasmodial activity chloroquine-resistant Plasmodium falciparum K1 infected in human A+ erythrocytes assessed as inhibition of [3H]-hypoxanthine incorporation after 24 hrs by scintillation counting; type: functional, organism-based
Plasmodium falciparum [17] = assay: Antiplasmodial activity chloroquine-sensitive Plasmodium falciparum 3D7 infected in human A+ erythrocytes assessed as inhibition of [3H]-hypoxanthine incorporation after 24 hrs by scintillation counting; type: functional, organism-based
Human alphaherpesvirus 3 [18] = assay: Antiviral activity against […] expressing thymidine kinase infected in HEL cells assessed as reduction of virus plaque formation after 4 days; type: functional, cell-based; settings: Human alphaherpesvirus 3, strain Oka vaccine, 96 h
Felid alphaherpesvirus 1 = assay: Antiviral activity against Feline herpesvirus infected in cat CRFK cells assessed as inhibition of virus-induced cytopathic effect after 4 days by colorimetric formazan-based MTS assay; type: functional, organism-based; settings: Felid alphaherpesvirus 1, CRFK, 96 h
[19] = system: Human immunodeficiency virus 1; assay: Antiviral activity against HIV1 infected in human CEM cells assessed as inhibition of virus-induced cytopathic effect after 4 days; type: functional, organism-based; settings: Human immunodeficiency virus 1, CCRF-CEM, 96 h
Outline: (§5)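 CEM T-lymphocytes (~3 × 10^5 cells/ml) were infected with HIV-1 IIIB or HIV-2 ROD at ~100 CCID50, then immediately plated with a range of compound concentrations. Giant cell formation was scored microscopically after 4 days at 37 °C. Cytostatic activity was tested in parallel in uninfected CEM cells.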

[20] = system: Vesicular stomatitis virus; assay: Antiviral activity against Vesicular stomatitis virus infected in HEL cells assessed as inhibition of virus-induced cytopathogenicity after 4 days; type: functional, organism-based; settings: 96 h; outline: as §4
[21] = Selectivity index, ratio of CC50 for MDCK cells to IC50 for chloroquine-resistant Plasmodium falciparum K1; type: functional
Outline: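 Selectivity index computed as MTS-based CC50 on MDCK cells divided by IC50 against P. falciparum K1.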

Human alphaherpesvirus 1 [22] = assay: Antiviral activity against HSV1 KOS infected in HEL cells assessed as inhibition of virus-induced cytopathogenicity after 4 days; type: functional, organism-based; settings: Human alphaherpesvirus 1, KOS, 96 h; outline: as §4
Human alphaherpesvirus 3 [23] = assay: Antiviral activity against thymidine kinase-deficient […] infected in HEL cells assessed as reduction of virus plaque formation after 4 days; type: functional, organism-based; settings: Human alphaherpesvirus 3, 07-1, HEL, 96 h
[24] = system: Human immunodeficiency virus 2; assay: Antiviral activity against HIV2 infected in human CEM cells assessed as inhibition of virus-induced cytopathic effect after 4 days; type: functional, organism-based; settings: Human immunodeficiency virus 2, CCRF-CEM, 96 h; outline: as §5
Human betaherpesvirus 5 [25] = assay: Antiviral activity against Cytomegalovirus AD-169 infected in HEL cells assessed as inhibition of virus plaque formation after 4 days; type: functional, organism-based; settings: Human betaherpesvirus 5, AD169, HEL, 96 h
HeLa = assay: Cytotoxicity against human HeLa cells assessed as cell viability by colorimetric formazan-based MTS assay
[26] = system: Feline infectious peritonitis virus; assay: Antiviral activity against FIPV infected in cat CRFK cells assessed as inhibition of virus-induced cytopathic effect after 4 days by colorimetric formazan-based MTS assay; type: functional, cell-based; settings: Alphacoronavirus 1, CRFK, 96 h
Human alphaherpesvirus 1 [27] = assay: Antiviral activity against thymidine kinase-deficient acyclovir-resistant HSV1 KOS infected in HEL cells assessed as inhibition of virus-induced cytopathogenicity after 4 days; type: functional, organism-based; settings: Human alphaherpesvirus 1, KOS, 96 h; outline: as §4
Human alphaherpesvirus 2 = assay: Antiviral activity against HSV2 G infected in HEL cells assessed as inhibition of virus-induced cytopathogenicity after 4 days; type: functional, organism-based; settings: Human alphaherpesvirus 2, strain G, 96 h; outline: as §3
[28] = Cytotoxicity against cat CRFK cells assessed as cell viability by colorimetric formazan-based MTS assay; parameters: species or system Felis catus; settings: crfk
[29] = Cytotoxicity against human HEL cells assessed as minimum compound concentration required to causes microscopically detectable alteration of normal cell morphology; type: cell-based; outline: as §2
Human betaherpesvirus 5 [30] = assay: Antiviral activity against Human cytomegalovirus Davis infected in HEL cells assessed as inhibition of virus plaque formation after 4 days; type: functional, organism-based; settings: Human betaherpesvirus 5, Davis, 96 h
[31] = Inhibition of beta-hematin formation assessed as Ferriprotoporphyrin IX biomineralisation at 1 mg/ml after 24 hrs; type: functional
Outline: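 Hemin chloride (0.5 mg/ml in DMSO) mixed with 0.5 M sodium acetate buffer pH 4.4 and drug or solvent control, incubated 37 °C for 24 h. Pellet washed with DMSO to remove unreacted hemin, dissolved in 0.1 N NaOH, absorbance read at 405 nm; percent inhibition relative to control. Highest concentration tested 1 mg/ml.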

| SMILES | pEC50 (Influenza B virus [1]) | pEC50 (Influenza A virus [2]) | MCC [3] [µM] | pEC50 (Influenza A virus [4]) | pEC50 (Influenza A virus [5]) | pEC50 (Influenza A virus [6]) | pEC50 (Influenza B virus [7]) | CC50 (MDCK) [µM] | pEC50 (Punta Toro virus) | pEC50 (Human respirovirus 3) | pEC50 [8] | pEC50 [9] | MCC [10] [µM] | pEC50 (Coxsackievirus B4 [11]) | pEC50 (Coxsackievirus B4 [12]) | MCC [13] [µM] | pEC50 (Sindbis virus) | Ratio IC50 (Plasmodium falciparum [15]) | pIC50 (Plasmodium falciparum [16]) | pIC50 (Plasmodium falciparum [17]) | further results |
| --- | --- | --- | --- | --- | --- | --- | --- | --- | --- | --- | --- | --- | --- | --- | --- | --- | --- | --- | --- | --- | --- |
| NC12CC3CC(CC(C3)C1)C2 [AMANTADINE] | < 3.70 | 5.39 | > 200 | 5.30 | 3.81 | 4.05 | < 3.70 | > 200 | – | – | – | – | – | – | – | – | – | – | – | – | – |
| Nc1ncnc2c1ncn2C[C@H](O)CO [(S)-DHPA] | – | – | – | – | – | – | – | – | < 3.60 | < 3.60 | 3.60 | 4.66 | > 250 | < 3.60 | 4.54 | > 250 | < 3.60 | – | – | – | pEC50 [14]: 5.22 |
| CCOC(=O)c1c(C)nc(NCCCCCCCCCCCCNc2ccnc3cc(Cl)ccc23)nc1-c1ccccc1 | – | – | – | – | – | – | – | – | – | – | – | – | – | – | – | – | – | 3.22 | 6.07 | 6.58 | – |
| Cc1nc(NCCNc2ccnc3cc(Cl)ccc23)nc(-c2ccccc2[N+](=O)[O-])c1C(=O)OC(C)C | < 6.10 | < 6.10 | ≥ 0.8 | < 6.10 | < 6.10 | < 6.10 | < 6.10 | 2.2 | < 4.70 | < 4.70 | < 4.70 | < 4.00 | 100 | < 4.70 | < 4.00 | > 100 | < 4.70 | 0.5555 | 7.02 | 6.76 | pEC50 (Human alphaherpesvirus 3 [18]): < 4.70; pEC50 (Felid alphaherpesvirus 1): < 4.00; pEC50 [19]: < 5.00; pEC50 [20]: < 4.70; Ratio CC50/IC50 [21]: 22.9; pEC50 (Human alphaherpesvirus 1 [22]): < 4.70; pEC50 (Human alphaherpesvirus 3 [23]): < 4.70; pEC50 [24]: < 5.70; pEC50 (Human betaherpesvirus 5 [25]): < 4.70; CC50 (HeLa): 24.4 µM; pEC50 [26]: < 4.00; pEC50 (Human alphaherpesvirus 1 [27]): < 4.70; pEC50 (Human alphaherpesvirus 2): < 4.00; CC50 [28]: > 100 µM; MCC [29]: 100 µM; pEC50 (Human betaherpesvirus 5 [30]): < 4.70; pEC50 [14]: < 4.00 |
| CCOC(=O)c1c(C)nc(NCCCCCCCCNc2ccnc3cc(Cl)ccc23)nc1-c1ccccc1 | – | – | – | – | – | – | – | – | – | – | – | – | – | – | – | – | – | 2.047 | 6.29 | 6.60 | inhibition [31]: 56% |
